Screening results as filed in PubChem BioAssay.
Sampled rows, rich in hits. Any-hit rate of the full collection: about 1.8%.
TDP2 absorb: TDP2 (human) inhibition, absorbance primary screen; O95551; recombinant TDP2, T5PNP hydrolysis, p-nitrophenol absorbance 415 nm; inhibition, % at 12.8 µM; 370,000 tested, 0.34% active; AID 720702;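 active means inhibition above the mean of all tested compounds plus 3 SD, set per campaign, cut at about 25% in these data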
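Evaluation: % inhibition relative to enzyme-containing and enzyme-free wells. Material: recombinant human TDP2. Benchmarks: enzyme-free and DMSO wells. Timing: enzyme reaction with compound for 2 h at 37 °C. Compound dosing: 12.8 µM only. Measured by: p-Nitrophenol epi absorbance. Reagent: T5PNP substrate at 5 mM, a TopII-DNA adduct mimic. Replication: single well per compound.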
GSTO1 inh: blocks human GSTO1 in RBBP9 counter-screen. P78417. recombinant GSTO1, activity-based probe fluorescence polarization. inhibition, % at 5.96 µM. 300,000 tested, 1.1% active;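 active means inhibition above the campaign mean inhibition plus 3 SD, cut at about 35% in these data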
Fh CTSL1 inh: cathepsin L1 inhibition, PFM18AAP counter-screen | recombinant F. hepatica cathepsin L1, Z-Leu-Arg-MCA fluorescence | inhibition, % at 5.96 µM | 300,000 tested, 0.49% active | AID 1906;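 active means inhibition above the mean of all tested compounds plus 3 SD, set per screening campaign, cut at about 17% in these data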
Apaf-1 inh: human Apaf-1 inhibition; reconstituted apoptosome caspase-3 activity, DEVD-Rh110 fluorescence; O14727; inhibition, % at 20 µM; 330,000 tested, 0.71% active; active means inhibition of at least 40% at 20 µM
Target sequence (O14727 whole entry, looked up): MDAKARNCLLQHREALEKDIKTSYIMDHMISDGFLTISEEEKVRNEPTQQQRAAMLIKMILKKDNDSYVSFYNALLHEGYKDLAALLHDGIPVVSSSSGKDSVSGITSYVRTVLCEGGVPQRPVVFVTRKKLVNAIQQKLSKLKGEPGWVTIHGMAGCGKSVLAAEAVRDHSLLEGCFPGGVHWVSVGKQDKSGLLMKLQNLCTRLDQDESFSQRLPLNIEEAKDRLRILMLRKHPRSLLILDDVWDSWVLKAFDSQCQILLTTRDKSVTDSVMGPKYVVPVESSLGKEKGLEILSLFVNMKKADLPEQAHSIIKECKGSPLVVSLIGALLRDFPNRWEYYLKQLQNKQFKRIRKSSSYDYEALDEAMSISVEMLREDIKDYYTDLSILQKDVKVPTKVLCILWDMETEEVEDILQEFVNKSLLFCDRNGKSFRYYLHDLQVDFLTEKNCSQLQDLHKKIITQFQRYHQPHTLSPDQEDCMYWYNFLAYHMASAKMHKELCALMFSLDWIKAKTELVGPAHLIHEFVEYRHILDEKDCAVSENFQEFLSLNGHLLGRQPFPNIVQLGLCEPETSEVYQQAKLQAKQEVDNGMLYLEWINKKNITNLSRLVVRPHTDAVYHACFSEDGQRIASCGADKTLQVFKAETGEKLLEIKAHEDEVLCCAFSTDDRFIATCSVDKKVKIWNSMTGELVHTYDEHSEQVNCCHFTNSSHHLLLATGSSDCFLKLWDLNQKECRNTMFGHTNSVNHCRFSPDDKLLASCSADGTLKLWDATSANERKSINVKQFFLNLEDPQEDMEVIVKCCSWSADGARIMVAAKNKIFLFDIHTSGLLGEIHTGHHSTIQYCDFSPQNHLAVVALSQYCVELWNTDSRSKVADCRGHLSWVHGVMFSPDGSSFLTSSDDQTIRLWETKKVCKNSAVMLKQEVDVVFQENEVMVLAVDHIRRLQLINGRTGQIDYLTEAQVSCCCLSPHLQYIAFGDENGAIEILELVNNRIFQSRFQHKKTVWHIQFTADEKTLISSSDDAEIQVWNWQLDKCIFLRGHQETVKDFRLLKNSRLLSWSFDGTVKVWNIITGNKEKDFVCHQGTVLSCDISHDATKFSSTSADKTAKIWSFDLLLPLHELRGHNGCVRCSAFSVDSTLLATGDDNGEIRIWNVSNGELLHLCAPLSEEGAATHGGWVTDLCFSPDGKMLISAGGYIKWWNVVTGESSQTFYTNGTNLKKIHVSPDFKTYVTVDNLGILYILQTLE
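Material: reconstituted apoptosome with Apaf-1, cytochrome c, caspase-9, procaspase-3, dATP / Buffer or medium: pH 7.5 Hepes buffer with CHAPS, BSA, DTT / Also added: cytochrome c with DEVD-Rh110 / Schedule: compound with Apaf-1, dATP, procaspase-3 30 min, then 50 min reaction, room temperature / Technique: rhodamine 110 fluorescence at Ex 480/Em 540 nm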
PAD4 inh: inhibitors of human PAD4; Q9UM07; recombinant PAD4, RCA probe fluorescence polarization; inhibition, % at 6.36 µM; 330,000 tested, 0.41% active; AID 485272;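 active means percent inhibition above a cutoff equal to the mean of all tested compounds plus 3 SD, cut at about 15% in these data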
GSTO1 inh conf: confirmation of human GSTO1 inhibitors | shares compounds with GSTO1 inh | recombinant GSTO1, probe fluorescence polarization | inhibition, % at 5.96 µM | 2,400 tested, 54% active | AID 2176;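 active means inhibition above the primary screen's cutoff, its mean inhibition plus 3 SD, cut at about 35% in these data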;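 further: loss of polarization as inhibitors block binding of rhodamine sulfonate ester activity probe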
GSTO1 ABPP inh: blocks recombinant human glutathione S-transferase omega 1; 130 tested, 30% active; recombinant GSTO1, gel ABPP SE-Rh probe fluorescence; inhibition, % at 1 µM; shares compounds with GSTO1 inh;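 active means inhibition of the enzyme GSTO1 above about 75%, limit read from the data; inactive means inhibition below that limit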
Numbers stand for hits; - = inactive; . = no result given.

SMILES | TDP2 absorb | GSTO1 inh | Fh CTSL1 inh | Apaf-1 inh | PAD4 inh | GSTO1 inh conf | others
COc1cc(/C=C2\N=C3CCCCCN3C2=O)ccc1O | - | - | - | - | - | .
CCN=C1S/C(=C\c2ccc(Sc3ccc(Cl)cc3)o2)C(=O)N1CC | - | - | - | - | - | .
COc1ccccc1C(=O)NC(=S)Nc1ccccc1N1CCCC1 | - | 39.7 | - | - | - | -
Cc1nn(-c2ccccc2)c(Cl)c1CN(C(=O)CCl)c1ccc(Cl)cc1 | - | 82.4 | - | . | - | 92.8 | GSTO1 ABPP inh=88.0
Cc1ccc2oc(-c3ccc(NC(=O)c4ccncc4)cc3O)nc2c1 | - | - | - | - | - | .
O=C(CSc1ncn[nH]1)Nc1ncc(C(F)(F)F)cc1Cl | - | - | - | - | - | .
COC(=O)C1CN(Cc2ccccc2)CCS(=O)(=O)N1Cc1cccc(Cl)c1 (stereo not given) | - | . | . | . | . | .
CCOC(=O)Cc1nn(Cc2ccccc2)c(=O)c2ccccc12 | - | - | - | - | - | .
O=C(CSc1nnc(-c2ccco2)c(-c2ccco2)n1)c1ccccc1 | - | 43.8 | - | - | - | -
CC(C)CN1C(=O)[C@@]2(CC(=O)N(C)C2c2ccccc2)c2cc(-n3cc(C(C)(C)O)nn3)ccc21 (stereo not given in full) | - | . | . | . | . | .
CC1(C)CC(=O)C2=C(C1)N(C1CCCCC1)C(=O)C2(O)C(F)(F)F (stereo not given) | - | 65.4 | - | - | - | -
O=c1cc(CCl)nc2sc3ccccc3n12 | - | 89.3 | - | - | - | 100.1 | GSTO1 ABPP inh=87.0
COc1ccc(N=Nc2nc3cc(Br)c(Br)cc3n2C)c(OC)c1 | - | 40.2 | - | . | - | -
O=C(c1ccc(Br)o1)N1CCN(c2ccc3nnc(-c4ccccc4)n3n2)CC1 | - | 39.9 | - | - | - | -
COc1ccc(C(CNC(=O)CSc2ccccc2F)N2CCOCC2)cc1 (stereo not given) | - | - | - | - | - | .
COc1cc(CCCN2CCNC[C@@H]2c2ccccc2)cc(OC)c1OC | - | . | . | - | - | .
O=C(N[C@H](C(=O)N1CCC[C@H]1C(=O)NCCc1ccccc1Cl)C1CCCCC1)c1ccc(Cl)c(Cl)c1 | - | . | . | . | . | .
Cc1onc(-c2ccccc2)c1C(=O)NNC(=O)c1ccccc1O | - | 47.0 | - | - | - | -
Cc1ccc(C(=O)OCn2ncc(Cl)c(Cl)c2=O)cc1 | - | 45 | - | - | 20 | 46
Cc1ccc(C)c(NC(=O)CSc2nnc(-c3ccco3)o2)c1 | - | - | - | - | - | .
O=C(N/N=C/c1c[nH]c2ccccc12)c1ccc(O)c(O)c1 | - | 39.6 | - | - | - | -
Cc1nnc(N/N=C/c2c(O)n(-c3cccc(C(F)(F)F)c3)c(=O)c3ccccc23)[nH]c1=O | - | 39.1 | - | - | - | -
COc1cc(CNc2ccc(N3CCCC3)cc2)ccc1OCc1ccccc1F | . | 45.7 | - | . | - | 35.1
CN1CC(O)([C@H](Cc2ccccc2)NC(=O)OC(C)(C)C)OCC1C(=O)NCc1cccc2ccccc12 (stereo not given in full) | - | . | . | . | . | .
CCOC(=O)C1(Cc2ccccc2C)CCCN(C(=O)c2sccc2C)C1 (stereo not given) | - | - | - | - | - | .
SMILES | TDP2 absorb | GSTO1 inh | Fh CTSL1 inh | Apaf-1 inh | PAD4 inh | GSTO1 inh conf | others
Cc1cccc(C(=O)Nc2c(-c3ccccc3)nc3ncccn23)c1 | - | . | . | . | . | .
O=C(O)/C=C\C(=O)Nc1ccc(N2CCN(c3cccc(Cl)c3)CC2)cc1 | - | 44.9 | - | - | - | -
CCCC(=O)N1CCC[C@]2(CC[C@@H](CCC(C)=O)O2)C1 | - | . | . | . | . | .
CCC(Sc1nc(-c2ccccc2)c(C#N)c(=O)[nH]1)C(=O)Nc1nnc(C)s1 (stereo not given) | - | 61.3 | - | - | - | 63.4
Nc1cc(N)c(OCC(F)(F)F)cc1OCC(F)(F)F | . | 80 | - | 84 | 55 | 64
CCOc1ccc(-n2c(SCC(=O)c3ccc4ccccc4c3)nnc2-c2cccc(Cl)c2)cc1 | - | . | . | . | . | .
Cc1ccc(-n2nc(C)c3c2OC(N)=C(C#N)C3c2ccc(C)o2)cc1 (stereo not given) | - | 47.8 | - | - | - | -
